Assays:
[1] = molecular target: T1, Aldo-keto reductase family 1 member B1 (Bos taurus, UniProt P16116); test: Inhibition of Aldose reductase 2 of bovine lens
In short: (§1)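 ALR2 partly purified from bovine lens (DEAE chromatography), 3.5 mU/mL. Run at 37 °C with 4.7 mM D,L-glyceraldehyde and 0.11 mM NADPH in 0.25 M sodium phosphate pH 6.80 with 0.38 M ammonium sulfate. Inhibitor added in DMSO, 1% final. Blank without substrate.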

[2] = molecular target: Aldo-keto reductase family 1 member B1 (Bos taurus) (UniProt P16116); test: The compound was tested for Inhibitory effect uM; conditions: concentration not given here
[3] = molecular target: Aldo-keto reductase family 1 member B1 (Bos taurus) (UniProt P16116); test: (§2) Compound was tested for Ratio of IC50(ALR1)/(ALR2)
In short: (§3)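 Ratio of IC50 values. ALR1 (bovine kidney; 20 mM D-glucuronate, 0.12 mM NADPH, pH 7.20) and ALR2 (bovine lens; 4.7 mM D,L-glyceraldehyde, 0.11 mM NADPH, pH 6.80). Both enzymes at 3.5 mU/mL, 37 °C, 1% DMSO. IC50 from log dose–inhibition curves in duplicate.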

[4] = molecular target: T2, Aldo-keto reductase family 1 member A1 (Bos taurus, UniProt Q3ZCJ2); test: The compound was tested for Inhibitory effect against Aldose reductase 1 in bovine kidneys
T2 sequence (Q3ZCJ2 2-325 limits assumed): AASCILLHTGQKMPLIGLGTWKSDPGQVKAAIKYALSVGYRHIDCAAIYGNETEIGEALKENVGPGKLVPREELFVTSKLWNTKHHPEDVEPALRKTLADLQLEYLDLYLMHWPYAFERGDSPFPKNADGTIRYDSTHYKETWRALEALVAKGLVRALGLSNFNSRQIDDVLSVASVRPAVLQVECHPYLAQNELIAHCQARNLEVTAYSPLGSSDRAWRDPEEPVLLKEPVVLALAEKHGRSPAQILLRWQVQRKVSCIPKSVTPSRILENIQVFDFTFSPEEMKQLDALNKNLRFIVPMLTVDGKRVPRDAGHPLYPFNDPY
In short: (§4)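 Run at 37 °C with 20 mM D-glucuronate and 0.12 mM NADPH in 0.1 M sodium phosphate pH 7.20. Inhibitor added in DMSO, 1% final. Blank without substrate.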

[5] = Proton dissociation constant pKa was determined at 25 degree C; format: physicochemical
In short: (§5)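 Compound solution added to buffers at ionic strength 0.1 M, pH stepped by 0.25 unit. UV–vis spectra recorded and pH measured with a calibrated electrode. pKa calculated from absorbance change at λmax of the dissociated form, then corrected for ionic strength.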

[6] = system: Aldo-keto reductase family 1 member A1, aldehyde reductase ALR1 (Bos taurus); test: The compound was tested for Inhibitory effect uM; conditions: concentration not given here
[7] = molecular target: T1, Aldo-keto reductase family 1 member B1; test: Inhibition of ALR2 (aldose reductase) of bovine lens; in short: as §1
[8] = The compound was tested for the pKa (+/-SD) values at 25 degree C; format: physicochemical; in short: as §5
[9] = system: Liposome; test: Antioxidant action tested in AAPH-induced malondialdehyde (MDA) of liposomes after 5 min; format: functional
In short: (§6)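 Lipid (LA, 2 mg/mL) suspended in 50 mM Tris pH 7.4 and extruded into micelles with test antioxidant at 0.2 mM final. Peroxidation started with AAPH (10 mM), 37 °C in shaking water bath. Aliquots taken at intervals, mixed with 20% TCA, then 0.67% TBA, boiled 10 min, hexane-extracted. MDA read at 535 nm (ε 1.49×10^5). Means ± SE.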

[10] = system: Liposome; test: Antioxidant action tested in AAPH-induced malondialdehyde (MDA) of liposomes after 30 min; format: functional; in short: as §6
[11] = system: Liposome; test: Antioxidant action tested in AAPH-induced malondialdehyde (MDA) of liposomes after 40 min; format: functional; in short: as §6
[12] = system: Liposome; test: Antioxidant action tested in AAPH-induced malondialdehyde (MDA) liposomes after 15 min; format: functional; in short: as §6
[13] = system: Liposome; test: Antioxidant action tested in AAPH-induced malondialdehyde (MDA) liposomes after 60 min; format: functional; in short: as §6
[14] = system: Liposome; test: Antioxidant action tested in AAPH-induced malondialdehyde (MDA) of liposomes after 15 min; format: functional; in short: as §6
[15] = system: Liposome; test: Antioxidant action tested in AAPH-induced malondialdehyde (MDA) of liposomes after 60 min; format: functional; in short: as §6
[16] = as §2; in short: as §3
[17] = molecular target: T2, Aldo-keto reductase family 1 member A1; test: The compound was tested for Inhibitory effect against ALR1 in bovine kidneys; format: tissue-based, Kidney; in short: as §4
[18] = system: Liposome; test: Antioxidant action tested inAAPH-induced malondialdehyde (MDA) liposomes after 40 min; format: functional, subcellular; in short: as §6
[19] = system: Liposome; test: Antioxidant action tested in AAPH-induced malondialdehyde (MDA) liposomes after 5 min; format: functional; in short: as §6
[20] = system: Liposome; test: Antioxidant action tested in AAPH-induced malondialdehyde (MDA) liposomes after 30 min; format: functional; in short: as §6
[21] = molecular target: Aldo-keto reductase family 1 member B1 (Bos taurus) (UniProt P16116); test: The compound was tested for Inhibitory effect against ALR2 in bovine lenses at 77 uM; format: tissue-based; conditions: Lens of camera-type eye; in short: as §1

O=C(O)c1ccc2c(=O)cc(Cc3ccc(O)cc3)oc2c1
IC50 [1]: 10.9 µM

COc1ccc(Cc2cc(=O)c3ccc(OC)cc3o2)cc1
inhibition [2]: 0%

COc1ccc2oc(Cc3ccc(O)cc3)cc(=O)c2c1
inhibition [2]: 40%

COc1ccc(Cc2cc(=O)c3ccc(O)cc3o2)cc1
IC50 [1]: 7.01 µM
Ratio [3]: 2.4
IC50 [4]: 16.6 µM
pKa [5]: 7.35

O=c1cc(-c2ccccc2)oc2cc(O)c([N+](=O)[O-])cc12
inhibition [6]: 27.5%
IC50 [7]: 3.87 µM
pKa [8]: 5.3

O=C(O)Cc1ccc2c(=O)cc(Cc3ccc(O)cc3)oc2c1
IC50 [1]: 1.3 µM
Ratio [3]: 98.5
IC50 [4]: 128 µM

COc1ccc2c(=O)cc(Cc3ccc(O)cc3)oc2c1
inhibition [2]: 37%

COc1ccc2c(=O)cc(-c3ccccc3)oc2c1
inhibition [2]: 32%

O=c1c(Cc2ccccc2)c(Cc2ccc(O)cc2)oc2cc(O)ccc12
IC50 [1]: 14.2 µM

O=c1cc(Cc2ccc(O)cc2)oc2ccc(O)cc12
IC50 [1]: 13.1 µM
Activity [9]: 1.19 nM ml-1
Activity [10]: 1.46 nM ml-1
Activity [11]: 1.29 nM ml-1
Activity [12]: 1.54 nM ml-1
Activity [13]: 1.27 nM ml-1
pKa [5]: 8.89

O=c1ccoc2cc(O)ccc12
IC50 [1]: 137 µM
Ratio [3]: 1
IC50 [4]: 114 µM

O=c1cc(CCc2ccc(O)cc2)oc2cc(O)ccc12
IC50 [1]: 41 µM

O=c1cc(Cc2ccc(O)c(O)c2)oc2cc(O)ccc12
Activity [14]: 1.18 nM ml-1
Activity [15]: 1.53 nM ml-1
Ratio [16]: 4.2
Activity [9]: 0.935 nM ml-1
Activity [10]: 1.07 nM ml-1
Activity [11]: 0.852 nM ml-1
IC50 [17]: 13.2 µM
IC50 [7]: 3.14 µM

O=c1cc(C(c2ccccc2)c2ccccc2)oc2cc(O)ccc12
IC50 [1]: 10.9 µM

O=c1cc(Cc2ccc(O)cc2)oc2cc(O)ccc12
IC50 [1]: 2.5 µM
Activity [18]: 2.1 nM ml-1
Ratio [3]: 6.7
IC50 [4]: 16.8 µM
Activity [19]: 2.02 nM ml-1
Activity [20]: 1.9 nM ml-1
Activity [12]: 1.95 nM ml-1
Activity [13]: 1.81 nM ml-1

COc1ccc2c(=O)c(Cc3ccc(O)cc3)coc2c1
inhibition [21]: 18%

O=c1cc(-c2ccc(O)c(O)c2)oc2cc(O)cc(O)c12 [LUTEOLIN]
IC50 [7]: 9.57 µM

O=c1cc(Cc2ccc3ccccc3c2)oc2cc(O)ccc12
IC50 [1]: 22.3 µM

O=c1cc(-c2ccc(O)c(O)c2)oc2cc(O)ccc12
IC50 [7]: 6.52 µM

O=c1cc(CCCc2ccc(O)cc2)oc2cc(O)ccc12
IC50 [1]: 29.4 µM

O=c1c(Cc2ccc(O)cc2)coc2cc(O)ccc12
IC50 [7]: 60.5 µM

O=c1c(Cc2ccc(-c3ccccc3)cc2)c(Cc2ccc(O)cc2)oc2cc(O)ccc12
inhibition [2]: 0%

Cc1oc2cc(O)ccc2c(=O)c1Cc1ccc(O)cc1
IC50 [1]: 85.7 µM

O=c1cc(Cc2ccccc2)oc2cc(O)ccc12
IC50 [1]: 6.61 µM
Ratio [3]: 5.9
IC50 [4]: 39.2 µM

O=c1c(O)c(-c2ccccc2)oc2ccccc12
inhibition [2]: 0%

Cc1cc(C(C)(C)C)c(O)c(C(C)(C)C)c1
Activity [14]: 1.33 nM ml-1
Activity [15]: 0.937 nM ml-1
Activity [9]: 1.62 nM ml-1
Activity [10]: 1.33 nM ml-1
Activity [11]: 1.23 nM ml-1

O=c1cc(-c2ccccc2)oc2cccc(O)c12
inhibition [2]: 0%

— ChEMBL document CHEMBL1132271, “1-Benzopyran-4-one antioxidants as aldose reductase inhibitors” (J Med Chem, 1999)
